# Source: PubChem (Johns Hopkins Ion Channel Center)
# Shown are actives, neighbours in structure and some others; about 3.5% of the full set was active somewhere.
# MrgX1 PAM: human MrgX1 positive allosteric modulation, primary screen; 310,000 compounds, 0.63% hits; MrgX1-HEK293, Fluo-4 calcium flux, FDSS; stronger effect = higher value; B-score at 10 µM; AID 588675; Q96LB2;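 active = plate-corrected calcium response at least 3 library SD above typical, normal starting fluorescence, not activating the receptor alone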;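 note: compound read alongside a low EC10 to EC30 dose of BAM8-22 agonist; peak minus trough fluorescence over baseline measured at the second addition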
# Target sequence (Q96LB2 whole entry, looked up): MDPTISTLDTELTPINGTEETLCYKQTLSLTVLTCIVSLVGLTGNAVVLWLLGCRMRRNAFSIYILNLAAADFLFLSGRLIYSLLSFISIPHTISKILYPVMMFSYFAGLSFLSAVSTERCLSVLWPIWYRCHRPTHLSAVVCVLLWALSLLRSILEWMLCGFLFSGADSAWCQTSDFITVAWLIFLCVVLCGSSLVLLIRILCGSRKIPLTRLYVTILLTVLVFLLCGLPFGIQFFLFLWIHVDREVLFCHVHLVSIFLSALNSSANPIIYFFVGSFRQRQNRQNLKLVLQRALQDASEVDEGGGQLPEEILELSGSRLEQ
# MrgX1 antagonist: blocks BAM8-22 activation of human MrgX1 receptor. Q96LB2. MRGX1-HEK293 calcium flux, Fluo-4, BAM8-22 antagonism; stronger effect = lower value. B-score at 10 µM. 310,000 compounds, 1.3% hits;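 active = calcium-response B-score plate-corrected more than 3 library SD below zero, starting fluorescence within 5 deviations, no agonist response on first addition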;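 note: peak minus trough fluorescence over baseline after final BAM8-22 challenge near maximal dose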
# RGS4 act: RGS4 potentiation or activation | HEK293 M3R/inducible RGS4, carbachol calcium flux Fluo4; stronger effect = lower value | B-score at 10 µM | 310,000 compounds, 0.92% hits | AID 463111;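 active = B-score of the integrated calcium signal more than 4 SD below the library mean, with starting fluorescence not abnormally high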;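 note: negative B-score means reduced calcium response which marks RGS4 activation or potentiation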
#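 System: HEK293 FlpIn-TREx cells, stable M3R, doxycycline-inducible RGS4. Timing: overnight RGS4 induction, 30 min dye load 37 °C, 20 min compound RT. Also added: carbachol, ECmax concentration. Measured by: Fluo4 fluorescence kinetic imaging of calcium. Evaluation: integrated calcium ratio converted to B score.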
# MrgX1 ag: agonists of human MrgX1 receptor; Q96LB2; MrgX1-HEK293 cells, Fluo-4 calcium fluorescence, agonist mode; stronger effect = higher value; B-score at 10 µM; 310,000 compounds, 0.44% hits; AID 588627;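 active = calcium response B-score plate-corrected fluorescence ratio at least 3 library SD, with starting fluorescence B-score inside 5 SD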
#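 Assay system: stable human MrgX1 HEK293 cell line. Quantity: 15,000 cells per well. Schedule: cells plated overnight, dye loaded 0.5 h 37 °C, 0.5 h room temperature. Detection: Fluo-4 NW calcium-flux fluorescence, kinetic read. Read-out basis: peak-minus-minimum fluorescence over baseline, converted to B scores. Control set: positive and negative control wells on each plate.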
# RGS4 block: human RGS4 inhibition; HEK293 M3R/RGS4 inducible, Fluo-4 calcium flux; stronger effect = higher value; triggered by carbachol at its EC20; B-score at 10 µM; P49798; AID 463165; 310,000 compounds, 0.45% hits;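 active = B-score, a plate-corrected calcium signal, over three deviations above library mean, with baseline fluorescence within five deviations of library mean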;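 note: RGS4 expression induced by doxycycline in cells with stable M3 receptor; B-score is computed from the integrated fluorescence ratio over baseline after carbachol; higher B-score means a larger calcium signal and so more RGS4 inhibition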
# Target sequence (P49798 whole entry, looked up): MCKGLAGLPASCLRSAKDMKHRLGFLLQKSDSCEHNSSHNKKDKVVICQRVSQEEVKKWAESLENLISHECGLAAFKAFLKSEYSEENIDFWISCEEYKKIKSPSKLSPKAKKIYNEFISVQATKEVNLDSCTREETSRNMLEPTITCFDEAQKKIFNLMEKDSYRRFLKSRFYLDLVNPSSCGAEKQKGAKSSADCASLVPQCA
# RGS4 activ val: confirmation of RGS4 activators; shares compounds with RGS4 act; 1,100 compounds, 89% hits; HEK293 M3R/RGS4 inducible, carbachol calcium flux Fluo4; inhibition, % at 10 µM; AID 602282;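 active = inhibition above 3 SD of the buffer control wells, cut at about 41% in these data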;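 note: signal is the integrated peak-minus-minimum Fluo4 fluorescence over baseline ratio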
# RGS4 act ctr: activity in cells without induced RGS4 expression; shares compounds with RGS4 act; HEK293 M3R non-induced RGS4, Fluo4 calcium flux; after carbachol challenge at its EC90; inhibition, % at 10 µM; 1,100 compounds, 82% hits;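 active = inhibition exceeding 3 SD of buffer-only control wells, cut at about 26% in these data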;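 note: percent drop in integrated peak-minus-baseline over baseline Fluo4 ratio after carbachol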
# * = called active by the depositor; i = inactive; nt = not tested or not shown.
SMILES,MrgX1 PAM,MrgX1 antagonist,RGS4 act,MrgX1 ag,RGS4 block,RGS4 activ val,RGS4 act ctr
Cc1c(CC(=O)O)c(=O)oc2cc3c(cc12)CCC(C)(C)O3,i,i,i,i,i,nt,nt
O=C(CCc1ccccn1)N1CCCC(N2CCN(c3cccc(C(F)(F)F)c3)CC2)C1 (stereo unspecified),i,i,i,i,i,nt,nt
CN(C)c1ccc(/C=N/n2c(-c3cccnc3)n[nH]c2=S)cc1,i,i,i,i,i,nt,nt
COc1ccc(OC)c(C2=NS(=O)(=O)N(C)C(C(=O)NCc3ccco3)=C2)c1,i,i,i,i,i,nt,nt
Cc1ccc(C(C)C)c(OCCCNCc2cccnc2)c1,i,i,-8.7*,i,i,92*,60*
CC(C)(C)NC(=O)COC(=O)c1c2c(nc3ccccc13)CCC2,i,i,-9.6*,i,i,44*,0
C[N+]1(CC(O)c2ccccc2)CCCCCC1 (stereo unspecified),i,i,i,i,i,nt,nt
FC(F)(F)c1cccc(NCc2n[nH]c(=S)n2C2CCCCC2)c1,i,i,-8.4*,i,i,85*,52*
COc1ccc(CCNC(=O)c2cccc3c2C(=O)N(C2CCCCC2)C3)cc1OC,i,i,-8.1*,i,i,64*,0
Cc1ccc(S(=O)(=O)N2[C@@H](c3ccc(Cl)cc3)C(C(=O)O)=CC[C@H]2c2ccc3c(c2)OCO3)cc1,i,i,nt,i,nt,nt,nt
O=S(=O)(Nc1nnc(C(F)(F)F)s1)c1ccc(Cl)cc1,i,i,i,i,i,nt,nt
COC(=O)C(CO)NC(=O)C1CCCN1C(=O)CNC(=O)OCc1ccccc1 (stereo unspecified),i,i,i,i,i,nt,nt
COC(=O)c1cc(NC(=O)CSc2nnc(N)s2)ccc1Cl,i,i,-14*,i,i,0,0
CN(C)S(=O)(=O)c1ccc(C(=O)OCC2COC(C)(C)O2)cc1 (stereo unspecified),i,i,i,i,i,nt,nt
CC(=O)c1ccc(NC(=O)COC(=O)CCc2ccc(S(=O)(=O)N3CCOCC3)cc2)cc1,i,i,i,i,i,nt,nt
S=c1[nH]nc(-c2ccc(Cl)cc2Cl)n1Cc1ccccc1,i,i,-7.8*,i,i,91*,58*
COc1ccc(NC(=O)c2c(NC(=O)CCC(=O)O)sc(-c3ccccc3)c2C)cc1,i,i,i,i,i,nt,nt
Cc1ccc2oc(-c3cccc(NC(=O)/C=C/c4cccc([N+](=O)[O-])c4)c3C)nc2c1,i,i,i,i,i,nt,nt
CC(=O)c1cccc(CN2CCCC(C(=O)c3ccc4c(c3)OCO4)C2)c1 (stereo unspecified),i,i,-8.3*,i,i,74*,26*
CN(CCCC(=O)Nc1ccc(Br)cc1F)S(=O)(=O)c1ccccc1,i,i,i,i,i,nt,nt
COC(=O)c1c(N2C(=O)[C@H]3[C@@H](C2=O)[C@]2(C(=O)Nc4ccccc42)N2CCC[C@@H]32)sc(C)c1C,i,i,i,i,i,nt,nt
Cc1ccc(CNC(=O)CC2(CC3=NS(=O)(=O)c4ccccc4N3)CCCC2)cc1,i,i,i,i,i,nt,nt
Cc1ccc(Cl)c(OCC(=O)NC2CCN(Cc3ccccc3)CC2)c1,i,i,i,i,i,nt,nt
COCCn1c(C)cc(/C=C(\C#N)C(=O)OC(C)C(=O)Nc2ccc(NC(C)=O)cc2)c1C (stereo unspecified),i,i,i,i,i,nt,nt
COc1ccc(S(=O)(=O)N2CCC(C(=O)NC3CC3)CC2)cc1OC,i,i,i,i,i,nt,nt
SMILES,MrgX1 PAM,MrgX1 antagonist,RGS4 act,MrgX1 ag,RGS4 block,RGS4 activ val,RGS4 act ctr
CN(C)c1ccc(/C=C2/NC(=O)NC2=O)cc1,i,i,i,i,i,nt,nt
O=S(=O)(Nc1ccc(N2CCCCC2)cc1)c1cccs1,i,i,i,i,i,nt,nt
CCOC(=O)c1ccc(NC(=S)N2CCC(O)CC2)cc1,i,i,i,i,i,nt,nt
COc1ccc(NC(=O)Nc2cc(C(C)(C)C)on2)cc1OC,i,i,i,i,i,nt,nt
CN1CCC(C2(O)c3ccccc3CCc3ccccc32)CC1,i,i,-10*,i,i,62*,84*
COC(C#CCCN(C)C)(c1ccccc1)c1ccccc1,i,i,-8.4*,i,i,92*,96*
Fc1ccc(N2CCN(C3=Nc4cccc5cccc3c45)CC2)cc1,i,i,-13*,i,i,94*,74*
Cn1c(SCCOc2ccccc2F)nc2ccccc2c1=O,i,i,-7.8*,i,i,92*,81*
Cc1ccc(/C=C/S(=O)(=O)Nc2ccc(C)cc2)cc1,i,i,-9.8*,i,i,90*,44*
Cc1ccc(Oc2ccc(NC(=O)Cn3ccsc3=N)cc2)cc1,i,i,-8.8*,45*,i,89*,52*
CSc1nc2ccccc2n1Cc1c(Cl)cccc1Cl,i,i,-8.4*,i,i,95*,86*
COCCn1c(-c2ccc(Br)cc2)nc2oc3cc(OC)ccc3c(=O)c2c1=O,i,i,-8.3*,i,i,0,0
CC1CCCCN1CC(=O)Nc1ccc(Oc2ccccc2)cc1 (stereo unspecified),i,i,-9.1*,i,i,93*,87*
Cc1nc(N2CCCCC2)nc(N2CCCCC2)c1C=O,i,i,i,i,i,nt,nt
Brc1cccc(OCCCCN2CCCCC2)c1,i,i,-8.6*,i,i,92*,66*
Cc1ccc(Sc2ccc(N)cc2C#N)cc1,i,i,-8.8*,i,i,83*,42*
CCOC(=O)C1=C(CN2CCN(C(=O)c3ccco3)CC2)NC(=O)NC1c1ccc(C)cc1 (stereo unspecified),i,i,i,i,i,nt,nt
COc1ccc(-c2cc(C(=O)Nc3ccc(S(=O)(=O)Nc4onc(C)c4C)cc3)c3ccccc3n2)cc1,i,i,i,i,i,nt,nt
